In ChEMBL document CHEMBL1158589, “Benzimidazole and imidazole inhibitors of histone deacetylases: Synthesis and biological activity” (Bioorg Med Chem Lett, 2010):

Target: T1, Protein deacetylase HDAC6 (Homo sapiens, UniProt Q9UBN7)
T1 sequence (Q9UBN7 whole entry): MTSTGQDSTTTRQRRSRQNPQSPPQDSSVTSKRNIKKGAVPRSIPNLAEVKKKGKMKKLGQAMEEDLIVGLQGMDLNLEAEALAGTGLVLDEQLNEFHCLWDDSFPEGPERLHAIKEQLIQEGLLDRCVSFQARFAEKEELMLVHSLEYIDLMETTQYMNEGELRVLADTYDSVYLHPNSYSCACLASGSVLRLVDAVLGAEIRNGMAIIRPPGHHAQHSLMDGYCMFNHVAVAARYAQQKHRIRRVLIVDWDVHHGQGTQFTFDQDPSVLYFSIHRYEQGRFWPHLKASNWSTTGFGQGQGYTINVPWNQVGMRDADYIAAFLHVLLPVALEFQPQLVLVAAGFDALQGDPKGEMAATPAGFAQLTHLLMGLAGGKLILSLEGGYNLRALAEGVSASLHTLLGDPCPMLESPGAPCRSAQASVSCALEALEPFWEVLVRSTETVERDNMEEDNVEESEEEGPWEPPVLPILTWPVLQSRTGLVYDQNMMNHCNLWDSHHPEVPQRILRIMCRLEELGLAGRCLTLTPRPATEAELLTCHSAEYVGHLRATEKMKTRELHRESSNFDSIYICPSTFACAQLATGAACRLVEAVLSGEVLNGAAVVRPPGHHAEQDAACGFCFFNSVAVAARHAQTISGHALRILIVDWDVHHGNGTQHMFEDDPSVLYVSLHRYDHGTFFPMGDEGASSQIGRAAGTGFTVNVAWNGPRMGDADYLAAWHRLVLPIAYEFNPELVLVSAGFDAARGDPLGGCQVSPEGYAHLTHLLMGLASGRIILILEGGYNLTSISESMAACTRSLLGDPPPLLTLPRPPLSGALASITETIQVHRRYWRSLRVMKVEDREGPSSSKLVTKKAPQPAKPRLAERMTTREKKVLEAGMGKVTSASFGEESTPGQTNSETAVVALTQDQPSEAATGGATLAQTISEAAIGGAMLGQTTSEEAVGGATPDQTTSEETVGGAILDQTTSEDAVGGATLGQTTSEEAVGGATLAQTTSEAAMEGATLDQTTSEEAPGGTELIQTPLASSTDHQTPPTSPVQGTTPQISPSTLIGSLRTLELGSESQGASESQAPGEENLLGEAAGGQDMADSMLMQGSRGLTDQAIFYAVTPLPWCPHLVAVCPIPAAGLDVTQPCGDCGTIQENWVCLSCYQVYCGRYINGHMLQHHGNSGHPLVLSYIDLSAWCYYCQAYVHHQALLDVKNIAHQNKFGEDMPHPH
Experiment: Inhibition of human recombinant HDAC6
Conditions: not given
Outline: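 Purified recombinant human HDAC-2 or HDAC-6 at known enzyme concentration with tBOC(Ac)-Lys-AMC as substrate. IC50 is the mean of at least three experiments.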

For `CC(C)n1c(-c2cccc(/C=C/C(=O)NO)c2)nc2ccccc21`, which IC50 is on record?
The IC50 was 100 nM.

With `Cc1c(Cc2ccccc2)nc(-c2cccc(/C=C/C(=O)NO)c2)n1CCc1ccccc1` as the compound, how does the IC50 read?
The IC50 was 63 nM.

For `Cc1c(-c2ccccc2)nc(-c2cccc(/C=C/C(=O)NO)c2)n1[C@@H]1CCCN(C)C1`, which IC50 is on record?
The IC50 was 63 nM.

With `CCN1CCC[C@@H](n2c(-c3cccc(/C=C/C(=O)NO)c3)nc(Cc3ccccc3)c2C)C1` as the compound, how does the IC50 read?
The IC50 was 100 nM.

Which IC50 does the source give for `Cc1nc(-c2cccc(/C=C/C(=O)NO)c2)n(CCN2CCOCC2)c1-c1ccccc1` here?
Its IC50 is 120 nM.

For `CCN1CCC[C@@H](n2c(-c3cccc(/C=C/C(=O)NO)c3)nc(C)c2C)C1`, which IC50 is on record?
The IC50 was 120 nM.

For `O=C(/C=C/c1cccc(-c2nc3ccccc3n2[C@H]2CCCNC2)c1)NO`, which IC50 is on record?
Its IC50 is 25 nM.

With `Cc1nc(-c2cccc(/C=C/C(=O)NO)c2)n(CCc2ccccc2)c1-c1ccccc1` as the compound, how does the IC50 read?
Its IC50 is 79 nM.

Target: T2, Histone deacetylase 8 (Homo sapiens, UniProt Q9BY41)
T2 sequence (Q9BY41 whole entry): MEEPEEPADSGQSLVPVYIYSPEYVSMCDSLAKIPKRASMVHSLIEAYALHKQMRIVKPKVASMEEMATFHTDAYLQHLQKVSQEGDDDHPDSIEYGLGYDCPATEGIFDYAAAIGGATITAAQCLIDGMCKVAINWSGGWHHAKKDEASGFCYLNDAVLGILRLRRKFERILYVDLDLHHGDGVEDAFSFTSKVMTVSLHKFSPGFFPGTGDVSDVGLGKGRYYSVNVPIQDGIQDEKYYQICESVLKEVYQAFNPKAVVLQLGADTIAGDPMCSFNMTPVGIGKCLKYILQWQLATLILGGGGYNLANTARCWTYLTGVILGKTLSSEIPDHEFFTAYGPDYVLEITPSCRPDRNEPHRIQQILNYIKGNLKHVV
Experiment: Inhibition of human recombinant HDAC8
Conditions: not given

How did the IC50 turn out when `CC(C)n1c(-c2cccc(/C=C/C(=O)NO)c2)nc2ccccc21` was run?
Its IC50 is 40 nM.

`Cc1c(Cc2ccccc2)nc(-c2cccc(/C=C/C(=O)NO)c2)n1CCc1ccccc1` was tested. Which IC50 did it give?
The IC50 was 16 nM.

`Cc1c(-c2ccccc2)nc(-c2cccc(/C=C/C(=O)NO)c2)n1[C@@H]1CCCN(C)C1` was tested. Which IC50 did it give?
The IC50 was 50 nM.

With `CCN1CCC[C@@H](n2c(-c3cccc(/C=C/C(=O)NO)c3)nc(Cc3ccccc3)c2C)C1` as the compound, how does the IC50 read?
The IC50 was 50 nM.

For `Cc1nc(-c2cccc(/C=C/C(=O)NO)c2)n(CCN2CCOCC2)c1-c1ccccc1`, which IC50 is on record?
Its IC50 is 79 nM.

For `CCN1CCC[C@@H](n2c(-c3cccc(/C=C/C(=O)NO)c3)nc(C)c2C)C1`, which IC50 is on record?
Its IC50 is 100 nM.

With `O=C(/C=C/c1cccc(-c2nc3ccccc3n2[C@H]2CCCNC2)c1)NO` as the compound, how does the IC50 read?
Its IC50 is 120 nM.

`Cc1nc(-c2cccc(/C=C/C(=O)NO)c2)n(CCc2ccccc2)c1-c1ccccc1` was tested. Which IC50 did it give?
Its IC50 is 25 nM.

Tested on: A549
Experiment: Cytotoxicity against human A549 cells assessed as NADH level after 72 hrs by MTS cells
Type: functional, cell-based
Conditions: A549, 72 h
Outline: (§1)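 Human A549 lung, HL60 leukemia and PC3 prostate cancer lines incubated with compound for 72 h. Viability read by MTS colorimetric assay from remaining NADH; EC50 calculated; mean of at least two experiments.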

With `CC(C)n1c(-c2cccc(/C=C/C(=O)NO)c2)nc2ccccc21` as the compound, how does the EC50 read?
The EC50 was 5000 nM.

`Cc1c(Cc2ccccc2)nc(-c2cccc(/C=C/C(=O)NO)c2)n1CCc1ccccc1` was tested. Which EC50 did it give?
Its EC50 is 800 nM.

`Cc1c(-c2ccccc2)nc(-c2cccc(/C=C/C(=O)NO)c2)n1[C@@H]1CCCN(C)C1` was tested. Which EC50 did it give?
The EC50 was 600 nM.

With `CCN1CCC[C@@H](n2c(-c3cccc(/C=C/C(=O)NO)c3)nc(Cc3ccccc3)c2C)C1` as the compound, how does the EC50 read?
The EC50 was 100 nM.

With `Cc1nc(-c2cccc(/C=C/C(=O)NO)c2)n(CCN2CCOCC2)c1-c1ccccc1` as the compound, how does the EC50 read?
Its EC50 is 4000 nM.

How did the EC50 turn out when `CCN1CCC[C@@H](n2c(-c3cccc(/C=C/C(=O)NO)c3)nc(C)c2C)C1` was run?
The EC50 was 300 nM.

How did the EC50 turn out when `O=C(/C=C/c1cccc(-c2nc3ccccc3n2[C@H]2CCCNC2)c1)NO` was run?
The EC50 was 2500 nM.

With `Cc1nc(-c2cccc(/C=C/C(=O)NO)c2)n(CCc2ccccc2)c1-c1ccccc1` as the compound, how does the EC50 read?
Its EC50 is 1000 nM.

Tested on: HL-60
Experiment: Cytotoxicity against human HL60 cells assessed as NADH level after 72 hrs by MTS cells
Type: functional, cell-based
Conditions: HL-60, 72 h
Outline: as §1

`CC(C)n1c(-c2cccc(/C=C/C(=O)NO)c2)nc2ccccc21` was tested. Which EC50 did it give?
Its EC50 is 1000 nM.

`Cc1c(Cc2ccccc2)nc(-c2cccc(/C=C/C(=O)NO)c2)n1CCc1ccccc1` was tested. Which EC50 did it give?
The EC50 was 200 nM.

With `Cc1c(-c2ccccc2)nc(-c2cccc(/C=C/C(=O)NO)c2)n1[C@@H]1CCCN(C)C1` as the compound, how does the EC50 read?
The EC50 was 40 nM.

Which EC50 does the source give for `CCN1CCC[C@@H](n2c(-c3cccc(/C=C/C(=O)NO)c3)nc(Cc3ccccc3)c2C)C1` here?
The EC50 was 30 nM.

`Cc1nc(-c2cccc(/C=C/C(=O)NO)c2)n(CCN2CCOCC2)c1-c1ccccc1` was tested. Which EC50 did it give?
The EC50 was 300 nM.

Which EC50 does the source give for `CCN1CCC[C@@H](n2c(-c3cccc(/C=C/C(=O)NO)c3)nc(C)c2C)C1` here?
Its EC50 is 40 nM.

Which EC50 does the source give for `O=C(/C=C/c1cccc(-c2nc3ccccc3n2[C@H]2CCCNC2)c1)NO` here?
The EC50 was 300 nM.

Which EC50 does the source give for `Cc1nc(-c2cccc(/C=C/C(=O)NO)c2)n(CCc2ccccc2)c1-c1ccccc1` here?
The EC50 was 300 nM.

Tested on: PC-3
Experiment: Cytotoxicity against human PC3 cells assessed as NADH level after 72 hrs by MTS cells
Type: functional, cell-based
Conditions: PC-3, 72 h
Outline: as §1

With `CC(C)n1c(-c2cccc(/C=C/C(=O)NO)c2)nc2ccccc21` as the compound, how does the EC50 read?
The EC50 was 2500 nM.

Which EC50 does the source give for `Cc1c(Cc2ccccc2)nc(-c2cccc(/C=C/C(=O)NO)c2)n1CCc1ccccc1` here?
The EC50 was 500 nM.

Which EC50 does the source give for `Cc1c(-c2ccccc2)nc(-c2cccc(/C=C/C(=O)NO)c2)n1[C@@H]1CCCN(C)C1` here?
The EC50 was 100 nM.

For `CCN1CCC[C@@H](n2c(-c3cccc(/C=C/C(=O)NO)c3)nc(Cc3ccccc3)c2C)C1`, which EC50 is on record?
Its EC50 is 40 nM.

For `Cc1nc(-c2cccc(/C=C/C(=O)NO)c2)n(CCN2CCOCC2)c1-c1ccccc1`, which EC50 is on record?
The EC50 was 1000 nM.

`CCN1CCC[C@@H](n2c(-c3cccc(/C=C/C(=O)NO)c3)nc(C)c2C)C1` was tested. Which EC50 did it give?
Its EC50 is 80 nM.

How did the EC50 turn out when `O=C(/C=C/c1cccc(-c2nc3ccccc3n2[C@H]2CCCNC2)c1)NO` was run?
Its EC50 is 600 nM.

`Cc1nc(-c2cccc(/C=C/C(=O)NO)c2)n(CCc2ccccc2)c1-c1ccccc1` was tested. Which EC50 did it give?
The EC50 was 500 nM.
